In ChEMBL document CHEMBL4392833, “Thiazolyl-pyrazole derivatives as potential antimycobacterial agents” (Bioorg Med Chem Lett, 2019):
pIC50: −log10 of the molar value. ≈ marks a conversion by molar mass, not a printed value.

Experiments:
[1] = system: Mycobacterium tuberculosis; assay: Antitubercular activity against dormant stage of Mycobacterium tuberculosis H37Ra ATCC 25177 assessed as growth inhibition at 30 ug/ml after 12 days by XRMA relative to control; type: functional; details: H37Ra ATCC 25177, 288 h
[2] = system: Mycobacterium tuberculosis; assay: Antitubercular activity against dormant stage of Mycobacterium tuberculosis H37Ra ATCC 25177 infected in human THP1 cells by nitrate reductase assay; type: functional, organism-based; details: for MIC90: H37Ra ATCC 25177
[3] = system: Mycobacterium tuberculosis; assay: Antitubercular activity against dormant stage of Mycobacterium tuberculosis H37Ra ATCC 25177 by two fold dilution technique; type: functional
Method in brief: (§1)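 MIC against dormant-stage bacilli, read out by XTT reduction menadione assay (XRMA), with rifampicin MIC determined the same way as reference.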

[4] = (§2) Growth inhibition of human PANC1 cells by MTT assay; type: cell-based, PANC-1; details: PANC-1 cells
Method in brief: (§3)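 Human cancer cell lines were exposed in vitro to a range of compound concentrations. Viability was read by MTT colorimetric assay, and GI50 and GI90 were derived from the concentration series.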

PANC-1 = assay: as §2; type: cell-based; details: panc-1; method in brief: as §3
[5] = system: Mycobacterium tuberculosis; assay: Antitubercular activity against dormant stage of Mycobacterium tuberculosis H37Ra ATCC 25177 assessed as growth inhibition at 3 ug/ml after 12 days by XRMA relative to control; type: functional; details: H37Ra ATCC 25177, 288 h
THP-1 [6] = assay: Cytotoxicity against human THP1 cells at 3 ug/ml; type: cell-based
[7] = (§4) Growth inhibition of human A549 cells by MTT assay; type: cell-based; details: A549 cells; method in brief: as §3
A549 = assay: as §4; type: cell-based; details: a549; method in brief: as §3
THP-1 [8] = assay: Cytotoxicity against human THP1 cells at 10 ug/ml; type: cell-based
THP-1 [9] = assay: Cytotoxicity against human THP1 cells at 30 ug/ml; type: cell-based
[10] = (§5) Growth inhibition of human HeLa cells by MTT assay; type: cell-based; details: HeLa cells; method in brief: as §3
HeLa = assay: as §5; type: cell-based; details: hela; method in brief: as §3
[11] = system: Mycobacterium tuberculosis; assay: Antitubercular activity against dormant stage of Mycobacterium tuberculosis H37Ra ATCC 25177 assessed as growth inhibition at 10 ug/ml after 12 days by XRMA relative to control; type: functional; details: H37Ra ATCC 25177, 288 h
[12] = system: Mycobacterium tuberculosis; assay: Antitubercular activity against dormant stage of Mycobacterium tuberculosis H37Ra ATCC 25177 after 12 days by XRMA; type: functional, organism-based; details: H37Ra ATCC 25177, 288 h; method in brief: as §1
[13] = Growth inhibition of human THP1 cells; type: cell-based; details: THP-1 cells

With `Cc1nc(C)c(-c2nn(-c3ccc(F)cc3)cc2/C=C/C(=O)c2cc(Cl)ccc2O)s1` the inhibition at 30 µg/mL [1] was 3.39%, the MIC90 [2] was > 30 µg/mL and the IC50 ([2]; H37Ra ATCC 25177, THP-1) was > 30 µg/mL. For the same compound, the MIC90 [3] was > 30 µg/mL, the GI50 [4] was > 250 µg/mL and the GI90 (PANC-1) was > 250 µg/mL. For the same compound, the inhibition at 3 µg/mL [5] was 2.66%, the Activity (THP-1 [6]) was 16.49% and the GI50 [7] was > 250 µg/mL. For the same compound, the GI90 (A549) was > 250 µg/mL, the Activity (THP-1 [8]) was 34.74% and the Activity (THP-1 [9]) was 36.55%. The GI50 [10] was > 250 µg/mL, the GI90 (HeLa) was > 250 µg/mL and the inhibition at 10 µg/mL [11] was 5.49%. For the same compound, the IC50 [12] was > 30 µg/mL.
For `CC(=O)O[C@H]1C(=O)[C@@]2(C)[C@H]([C@H](OC(=O)c3ccccc3)[C@]3(O)C[C@H](OC(=O)[C@H](O)[C@@H](NC(=O)c4ccccc4)c4ccccc4)C(C)=C1C3(C)C)[C@]1(OC(C)=O)CO[C@@H]1C[C@@H]2O` [PACLITAXEL], the GI90 (PANC-1) was 5.715 µg/mL (≈ 6.69 µM), the GI90 (A549) was 0.0706 µg/mL (≈ 0.0827 µM) and the GI90 (HeLa) was 0.075 µg/mL (≈ 0.0878 µM).
Work on `Cc1nc(C)c(-c2nn(-c3ccc(F)cc3)cc2/C=C/C(=O)c2cc(Cl)c(C)cc2O)s1` yielded an inhibition at 30 µg/mL [1] of 92.7%, an MIC90 [2] of 7.56 µM and a pIC50 ([2]; H37Ra ATCC 25177, THP-1) of 5.72. For the same compound, the MIC90 [3] was 49.7 µM, the GI50 [4] was > 250 µg/mL and the GI90 (PANC-1) was > 250 µg/mL. For the same compound, the inhibition at 3 µg/mL [5] was 3.95%, the Activity (THP-1 [6]) was 10.73% and the GI50 [7] was > 250 µg/mL. The GI90 (A549) was > 250 µg/mL, the Activity (THP-1 [8]) was 13.26% and the Activity (THP-1 [9]) was 17.45%. The GI50 [10] was 34.9 µg/mL (≈ 74.5 µM), the GI90 (HeLa) was 87.29 µg/mL (≈ 187 µM) and the inhibition at 10 µg/mL [11] was 16.3%. For the same compound, the pIC50 [12] was 5.61.
In the case of `Cc1nc(C)c(-c2nn(-c3ccc(F)cc3)cc2C2CC(c3cc(Br)ccc3O)=NN2)s1` (configuration not stated), the inhibition at 30 µg/mL [1] was 88.2%, the MIC90 [2] was 2.95 µM and the pIC50 ([2]; H37Ra ATCC 25177, THP-1) was 6.39. The MIC90 [3] was 5.79 µM, the GI50 [4] was 76.4 µg/mL (≈ 149 µM) and the GI90 (PANC-1) was 115.65 µg/mL (≈ 226 µM). It also gave an inhibition at 3 µg/mL [5] of 42.5%, an Activity (THP-1 [6]) of 13.91% and a GI50 [7] of 81.4 µg/mL (≈ 159 µM). The GI90 (A549) was 154.68 µg/mL (≈ 302 µM), the Activity (THP-1 [8]) was 14.69% and the Activity (THP-1 [9]) was 19.51%. For the same compound, the GI50 [13] was > 30 µg/mL, the GI50 [10] was 21.6 µg/mL (≈ 42.2 µM) and the GI90 (HeLa) was 43.11 µg/mL (≈ 84.1 µM). For the same compound, the inhibition at 10 µg/mL [11] was 75.5% and the pIC50 [12] was 6.51.
`Cc1nc(C)c(-c2nn(-c3ccc(F)cc3)cc2-c2cc(=O)c3cc(Cl)c(C)cc3o2)s1` gave an inhibition at 30 µg/mL [1] of 93.7%, an MIC90 [2] of 2.94 µM and a pIC50 ([2]; H37Ra ATCC 25177, THP-1) of 6.17. For the same compound, the MIC90 [3] was 3.69 µM, the GI50 [4] was > 250 µg/mL and the GI90 (PANC-1) was > 250 µg/mL. The inhibition at 3 µg/mL [5] was 53.5%, the Activity (THP-1 [6]) was 12.82% and the GI50 [7] was > 250 µg/mL. The GI90 (A549) was > 250 µg/mL, the Activity (THP-1 [8]) was 16.62% and the Activity (THP-1 [9]) was 24.65%. For the same compound, the GI50 [13] was > 30 µg/mL, the GI50 [10] was 16.7 µg/mL (≈ 35.8 µM) and the GI90 (HeLa) was 53.48 µg/mL (≈ 115 µM). For the same compound, the inhibition at 10 µg/mL [11] was 23.2% and the pIC50 [12] was 5.78.
For `Cc1nc(C)c(-c2nn(-c3ccc(F)cc3)cc2C2CC(c3c(O)cc(C)c(Cl)c3C)=NN2)s1` (configuration not stated), the inhibition at 30 µg/mL [1] was 93.7%, the MIC90 [2] was 1.23 µM and the pIC50 ([2]; H37Ra ATCC 25177, THP-1) was 6.36. It also gave an MIC90 [3] of 5.04 µM, a GI50 [4] of 41.6 µg/mL (≈ 83.9 µM) and a GI90 (PANC-1) of 77.64 µg/mL (≈ 157 µM). It also gave an inhibition at 3 µg/mL [5] of 91%, an Activity (THP-1 [6]) of 9.52% and a GI50 [7] of 43.4 µg/mL (≈ 87.4 µM). It also gave a GI90 (A549) of 88.98 µg/mL (≈ 179 µM), an Activity (THP-1 [8]) of 15.45% and an Activity (THP-1 [9]) of 18.32%. For the same compound, the GI50 [13] was > 30 µg/mL, the GI50 [10] was 25.2 µg/mL (≈ 50.8 µM) and the GI90 (HeLa) was 46.87 µg/mL (≈ 94.5 µM). For the same compound, the inhibition at 10 µg/mL [11] was 95.4% and the pIC50 [12] was 7.10.
Compound `Cc1ccc(O)c(C(=O)/C=C/c2cn(-c3ccc(F)cc3)nc2-c2sc(C)nc2C)c1` has an inhibition at 30 µg/mL [1] of 96%, an MIC90 [2] of 17.1 µM and a pIC50 ([2]; H37Ra ATCC 25177, THP-1) of 5.54. It also gave an MIC90 [3] of 32.7 µM, a GI50 [4] of 52.4 µg/mL (≈ 121 µM) and a GI90 (PANC-1) of 114.87 µg/mL (≈ 265 µM). The inhibition at 3 µg/mL [5] was 34.7%, the Activity (THP-1 [6]) was 14.14% and the GI50 [7] was 47.8 µg/mL (≈ 110 µM). The GI90 (A549) was 136.87 µg/mL (≈ 316 µM), the Activity (THP-1 [8]) was 15.3% and the Activity (THP-1 [9]) was 24.3%. It also gave a GI50 [10] of 29.9 µg/mL (≈ 68.9 µM), a GI90 (HeLa) of 77.32 µg/mL (≈ 178 µM) and an inhibition at 10 µg/mL [11] of 61.7%. The pIC50 [12] was 5.25.
